# KCNK3 block – human KCNK3 channel inhibitors, primary screen, CHO cells, FluxOR thallium flux, B-score; Potassium channel subfamily K member 3 (Homo sapiens), O14649; FluxOR fluorescence; active compounds read low; B-score at 10 µM; hit rate 0.84% among 340,000; AID 602410, 2012;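 active = B-score under library mean minus 4 SD, starting fluorescence ratio at most library mean plus 5 SD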;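 note: more negative B-score means stronger inhibition of thallium flux through KCNK3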
# Target sequence (O14649 whole entry, looked up): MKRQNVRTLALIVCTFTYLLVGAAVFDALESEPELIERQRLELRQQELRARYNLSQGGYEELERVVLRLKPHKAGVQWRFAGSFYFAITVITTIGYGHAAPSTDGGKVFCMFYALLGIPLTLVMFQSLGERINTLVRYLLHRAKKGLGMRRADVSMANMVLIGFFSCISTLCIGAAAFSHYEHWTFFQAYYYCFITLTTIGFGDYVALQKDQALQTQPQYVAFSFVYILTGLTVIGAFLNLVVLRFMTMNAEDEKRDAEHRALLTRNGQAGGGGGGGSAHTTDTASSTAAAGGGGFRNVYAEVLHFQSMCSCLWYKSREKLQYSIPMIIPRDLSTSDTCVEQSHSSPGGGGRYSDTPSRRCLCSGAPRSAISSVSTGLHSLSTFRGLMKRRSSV
# KCNQ1 block – inhibitors of human KCNQ1 channel, primary screen, cell-based, thallium flux, high-throughput; Potassium voltage-gated channel subfamily KQT member 1 (Homo sapiens), P51787; CHO-K1 KCNQ1, FluxOR thallium flux fluorescence; active compounds read high; B-score at 10 µM; hit rate 1.3% among 310,000;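 active = compounds whose thallium flux B-score, printed positive for inhibition, exceeds three library SD while starting fluorescence stays within three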;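 note: channel opened by potassium depolarization with thallium stimulus after 20 min compound exposure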
# hERG rescue – hERG rescue from dofetilide block, primary screen, cell-based, CHO-hERG, FluxOR thallium flux, dofetilide IC70; AID 1511, 2009; hit rate 0.51% among 310,000; dofetilide IC70 present; activation (rescue from dofetilide block), less the hit threshold, % at 10 µM; Voltage-gated inwardly rectifying potassium channel KCNH2 (Homo sapiens), Q12809;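 active = activation above the mean of controls blocked by dofetilide plus 5 SD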;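 note: thallium influx through hERG after potassium depolarization seen as dye fluorescence rise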
# KCNQ1 act – potentiators or activators of KCNQ1 channel, primary screen, cell-based, thallium flux, high-throughput. Potassium voltage-gated channel subfamily KQT member 1 (Homo sapiens), P51787. CHO-K1 KCNQ1, thallium flux FluxOR fluorescence; active compounds read high. B-score at 10 µM. hit rate 0.35% among 310,000. AID 2648, 2010;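 active = fluorescence ratio B-score, a plate-corrected score, at least three library SD, with initial intensity B-score within 5 SD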
#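 Assay system: CHO-K1 cells stably expressing KCNQ1; Medium: assay buffer with matched DMSO; Also added: K+/Tl+ depolarizing stimulus; Dosing: single dose; Timing: dye 90 min, compound 20 min, room temperature; Measured by: kinetic FluxOR thallium fluorescence, 10-s 1-Hz baseline, 110-s post-stimulus read; Read-out: peak-minus-minimum fluorescence over initial fluorescence, negative-control normalized, B-scored.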
# KCNK9 block – KCNK9 potassium channel inhibitors, primary screen, HEK293 cells, thallium flux; B-score at 10 µM; Potassium channel subfamily K member 9 (Homo sapiens), Q9NPC2; FluxOR thallium flux fluorescence; active compounds read low; hit rate 1.2% among 310,000;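 active = ratio B-score over 3 SD below the library mean, with starting fluorescence within 5 SD of its mean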;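 note: negative B-score means less thallium flux so channel inhibition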
# A number is an active result; . = inactive; / = no result shown. Rows were chosen to be rich in hits. Some 3.1% of all compounds tested hit in one or more screens of this group.
SMILES,KCNK3 block,KCNQ1 block,hERG rescue,KCNQ1 act,KCNK9 block
COc1ccc(-n2cc(-c3ccccc3)c3c(NN4CCOCC4)ncnc32)cc1,.,9,.,.,.
COc1ccc(/C=C2\CN(Cc3ccccc3)C/C(=C\c3ccc(OC)cc3OC)C2=O)c(OC)c1,.,.,.,.,.
Cc1cc(C)c(S(=O)(=O)NCCCn2ccnc2)cc1C,.,.,.,.,.
CC1CCCCN1CCNC(=O)Cn1nc(-c2ccccc2)ccc1=O (configuration not stated),.,.,.,.,.
Fc1cccc(C2NN=C(c3ccccc3)S2)c1 (configuration not stated),.,.,10.5,.,.
COc1ccc(N(C)C(=O)c2ccc3nc(-c4ccccc4)c(-c4ccccc4)nc3c2)cc1,.,9,.,.,-7.4
Cc1cc(C)n(/C(=C\N(C)C)C(=O)c2ccc(Cl)cc2)n1,.,.,5.6,.,.
CCOC(=O)c1c(C)oc2c(F)c(F)c(F)c(F)c2c1=O,.,7,.,.,.
Cc1cccc(Sc2nc(-c3ccccc3)ccc2C#N)c1,.,.,.,.,-6.59
CCOc1ccc(C(C(=O)NCC2CCCO2)N(Cc2cccs2)C(=O)c2snc(C(N)=O)c2N)cc1 (configuration not stated),.,.,.,.,.
N#Cc1nc(Cc2ccccc2)oc1N1CCN(c2ccccc2)CC1,.,.,.,.,-7
COc1ccc(C=C2C=C(C(C)(C)C)C(=O)C(C(C)(C)C)=C2)cc1OC,.,6,.,.,.
CCN(CC(=O)Nc1c(F)cccc1F)C(=O)C1CCN(C(=O)Nc2ccccc2)CC1,.,/,/,/,/
O=C(Oc1ccccc1)c1ccccc1C(=O)Oc1ccccc1,.,/,/,/,/
CC(C)COc1ccc(S(=O)(=O)n2cc(F)c(=O)[nH]c2=O)cc1,.,.,5.0,.,.
CCOC(=O)c1nc(NCc2ccccc2)c2ccccc2n1,.,.,.,.,.
COc1ccc(C(=O)OCC(=O)Nc2sccc2C(N)=O)cc1[N+](=O)[O-],.,/,/,/,/
CC(C)C(c1nnnn1C(C)(C)C)N1CCC(Cc2ccccc2)CC1 (configuration not stated),.,.,.,.,-7.91
CCCC(NC(=O)C(C)Sc1nnnn1C1CC1)c1ccccc1 (configuration not stated),.,/,/,/,/
N[C@@H](Cc1ccccc1)C(=O)N1CCC(C(=O)NCC(=O)NCC(=O)O)CC1,.,.,.,.,.
Cc1cc(Nc2ccccc2)n(C(=O)c2ccc(Cl)cc2)n1,.,.,.,.,-6.6
CN(C)CCCNC(=O)c1ccc(-c2nc(-c3ccc(Cl)cc3)cs2)cc1,.,.,.,.,-7.2
O=C1[C@H]2[C@@H](c3ccc(Cl)cc3)N3C(=O)N(c4cccc(Cl)c4)C(=O)[C@@]3(Cc3ccccc3)[C@H]2C(=O)N1C1CCCCC1,.,.,.,.,.
CCOc1ccc(C2C(C(=O)OC)=C(C)N=C3SCCC(=O)N32)cc1OCC (configuration not stated),-8.82,.,.,.,.
CC(=O)c1c(-c2ccccc2)c2cc([N+](=O)[O-])ccc2[nH]c1=O,.,.,.,8,.
SMILES,KCNK3 block,KCNQ1 block,hERG rescue,KCNQ1 act,KCNK9 block
CCOC(=O)Cc1csc(NC(=O)COc2ccc(N(C)S(=O)(=O)c3ccc(C)cc3)cc2)n1,.,.,.,.,-6.75
O=C(c1cc(-c2ccccc2)nc2ccccc12)N1CCCC1,.,.,.,.,.
COc1ccccc1C(=O)NNC(=O)C(=O)Nc1ccc(C)cc1,.,.,47.0,.,.
CCCCC(C(=O)NC(C)(C)C)N(Cc1ccccc1Cl)C(=O)c1snc(C(N)=O)c1N (configuration not stated),.,6,.,.,.
CCCCCn1c(=S)[nH]c2ncccc2c1=O,.,.,11.5,20,.
COC(=O)c1cccc(NC(=S)Nc2ccccc2Cl)c1,.,.,.,.,.
CC(C)c1cc(NCCN2CCOCC2)n2c(nc3ccccc32)c1C#N,-9.2,/,/,/,/
CCOC(=O)N1CCN(CC(O)COCCC23CC4CC(CC(C4)C2)C3)CC1 (configuration not stated),.,.,.,.,.
CCN(C(=O)CSc1nc2ccc(O)cc2c(=O)n1-c1ccc(OC)c(OC)c1)C1CCS(=O)(=O)C1 (configuration not stated),.,/,/,/,/
O=C(COC(=O)/C=C/c1ccc(F)cc1)NCc1ccco1,.,.,39,.,.
COc1cccc(NC(=S)N2CCC(c3ccc(C)cc3)C2)c1 (configuration not stated),.,.,.,.,.
COc1ccc([C@@H]2C[C@H](c3ccccc3)Oc3cc(OC)c(OC)c(OC)c32)cc1,.,.,.,.,-6.8
O=C(CNC(=O)c1ccc(Br)o1)NNC(=O)c1ccccc1O,.,.,.,.,.
N=C1S/C(=C\c2ccco2)C(=O)N1c1nccs1,.,.,.,9,.
c1ccc(-c2cnc(CSc3nnc4ccccn34)o2)cc1,.,.,.,.,.
COc1ccc(C(=O)NCC(=O)N/N=C/c2cn(C)c3ccccc23)cc1OC,.,.,.,.,.
COc1cccc(CN(C)C(=O)c2ccc(OCC(=O)Nc3cccc(C(F)(F)F)c3)c(OC)c2)c1,.,9,.,.,.
CCc1nnc(SCC(=O)Nc2ccccc2)nc1CC,.,.,4.9,.,.
O=C(Nc1cccc2c1C(=O)NC2=O)c1cccnc1Cl,.,.,6.1,.,.
COC(=O)[C@@]12CCCN1[C@H](c1ccc(-c3ccc(Cl)c(Cl)c3)cc1)[C@H]1C(=O)N(C)C(=O)[C@H]12,.,.,.,.,.
COc1cc(C(C)=O)ccc1OCC(=O)Nc1ccccc1N1CCCCC1,.,.,.,.,.
CCOc1ccc(S(=O)(=O)N(C)c2ccc(OCC(=O)Nc3nc4ccccc4s3)cc2)cc1,.,8,.,.,.
CCc1ccccc1NC(=S)N(CCN1CCCCC1)Cc1ccco1,.,.,.,.,.
O=C(/C=C/c1ccc(F)cc1)NC(Cc1c[nH]c2ccccc12)C(=O)O (configuration not stated),.,.,.,.,.
COc1cc(/C=C2/C(=O)ON=C2c2ccccc2)ccc1O,.,.,.,.,.
CC(NC(=O)NC1CCCCC1)c1ccccc1 (configuration not stated),.,.,7.3,.,.
C=CCN1C=CC(=C/C=C(/C#N)C(=O)OCC)C=C1,.,11,.,.,.
